What was measured:
[1] = biological target: T1, Aryl hydrocarbon receptor (Homo sapiens, UniProt P35869); assay: Antagonist activity at AhR in human HepG2 cells co-transfected with pSELECT-zeo-Lucia and CYP1A1 assessed as inhibition of FICZ-induced receptor transactivation at 30 uM incubated for 24 hrs by luciferase reporter gene assay relative to control; format: cell-based; conditions: hepg2, 24 h
T1 sequence (P35869 whole entry): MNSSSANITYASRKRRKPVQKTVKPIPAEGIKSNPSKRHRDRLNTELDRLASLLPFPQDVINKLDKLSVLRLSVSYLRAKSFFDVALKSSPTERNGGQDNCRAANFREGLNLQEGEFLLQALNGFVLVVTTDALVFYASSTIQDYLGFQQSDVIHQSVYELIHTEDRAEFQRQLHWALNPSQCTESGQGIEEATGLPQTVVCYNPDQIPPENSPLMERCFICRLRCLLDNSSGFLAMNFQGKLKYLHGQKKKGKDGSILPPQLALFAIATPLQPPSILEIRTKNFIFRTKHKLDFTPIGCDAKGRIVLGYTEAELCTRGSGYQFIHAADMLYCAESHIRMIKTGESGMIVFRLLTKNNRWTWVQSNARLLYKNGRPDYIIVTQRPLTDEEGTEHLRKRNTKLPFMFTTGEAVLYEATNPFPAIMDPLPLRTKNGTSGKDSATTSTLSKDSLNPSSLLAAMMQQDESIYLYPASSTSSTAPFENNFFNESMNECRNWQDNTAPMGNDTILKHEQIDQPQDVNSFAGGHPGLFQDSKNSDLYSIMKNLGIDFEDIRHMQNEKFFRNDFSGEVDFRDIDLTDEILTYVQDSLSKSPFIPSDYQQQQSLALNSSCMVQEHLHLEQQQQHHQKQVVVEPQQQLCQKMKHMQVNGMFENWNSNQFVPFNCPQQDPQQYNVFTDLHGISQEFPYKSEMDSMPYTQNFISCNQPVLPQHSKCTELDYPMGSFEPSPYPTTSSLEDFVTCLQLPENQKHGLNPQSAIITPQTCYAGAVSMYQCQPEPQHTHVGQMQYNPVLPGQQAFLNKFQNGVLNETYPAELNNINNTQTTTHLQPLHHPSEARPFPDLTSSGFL

[2] = biological target: T1, Aryl hydrocarbon receptor; assay: Antagonist activity at AhR in human HepG2 cells assessed as inhibition of FICZ-induced AhR transcriptional activity incubated for 24 hrs by Quanti-Luc reagent based luminescence assay; format: cell-based
[3] = biological target: T1, Aryl hydrocarbon receptor; conditions: HepG2, human, 24 h, read-out: RUmax
[4] = biological target: T1, Aryl hydrocarbon receptor; assay: Agonist activity at AhR in human HepG2 cells co-transfected with pSELECT-zeo-Lucia and CYP1A1 assessed as induction of receptor transactivation incubated for 24 hrs by luciferase reporter gene assay; format: cell-based
[5] = biological target: T1, Aryl hydrocarbon receptor; conditions: HepG2, human, 24 h, read-out: RUmax; remark: listed apart in the source
HepG2 [6] = assay: Cytotoxicity against human HepG2 cells harboring AhR assessed as reduction in cell viability at 0.1 to 10 uM measured for 24 to 72 hrs by MTT assay; format: cell-based; conditions: hepg2, 10 µM, dose lower 0.1 µM, time lower 24 hrs, dose upper 10 µM, time upper 72 hrs
Outline: (§1)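 AhR-HepG2 cells were treated for 24–72 h with compounds at 0.1, 1.0, 5.0 and 10.0 µM, some also at 2.5 and 7.5 µM. MTT at 0.5 mg/mL was added and plates incubated at 37 °C. Formazan was dissolved in DMSO and absorbance read at 490 nm. Viability below 85% of vehicle counted as cytotoxic. One-way ANOVA with Dunnett's test; mean ± SEM, n≥3.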

[7] = biological target: T1, Aryl hydrocarbon receptor; conditions: HepG2, human, 24 h, read-out: RUmax; remark: listed apart in the source
[8] = Cytotoxicity against human HepG2 cells harboring AhR assessed as reduction in cell viability at > 5 uM measured for 24 hrs by MTT assay relative to control; format: cell-based; conditions: read-out: INH; outline: as §1
[9] = biological target: T1, Aryl hydrocarbon receptor; conditions: HepG2, human, 24 h, read-out: RUmax; remark: listed apart in the source
[10] = biological target: T1, Aryl hydrocarbon receptor; conditions: HepG2, human, 24 h, read-out: RUmax; remark: listed apart in the source
HepG2 [11] = assay: Cytotoxicity against human HepG2 cells harboring AhR assessed as reduction in cell viability at 0.1 to 10 uM measured after 24 hrs by MTT assay; format: cell-based; conditions: hepg2, 24 h, dose 0.1-10 µM; outline: as §1

| SMILES | EC50 [4] [µM] | activity at 10 µM [5] [%] | inhibition at 10 µM [7] [%] | also measured |
| --- | --- | --- | --- | --- |
| Cc1ccccc1/N=N/c1ccc(NC(=O)c2ccnn2C)c(C)c1 | – | – | – | RUmax [1]: 54.5%; IC50 [2]: 2.43 µM |
| O=Cc1c2[nH]c3ccccc3c2cc2[nH]c3ccccc3c12 | – | – | – | Emax at 18 µM [3]: 100% |
| Oc1ccc(C(c2ccccn2)c2c(O)ccc3ccccc23)cc1 (stereo not drawn) | – | – | – | Activity (HepG2 [6]): Non-Toxic |
| CC(=O)Oc1ccc(C(c2ccc(Br)cc2)c2ccccn2)cc1 (stereo not drawn) | > 1000 | 6.32 | 143 | – |
| CC(=O)Oc1ccc(C(c2ccc(Cl)cc2)c2cccc[n+]2[O-])cc1 (stereo not drawn) | > 200 | 7.78 | 78.8 | – |
| CC(=O)Oc1ccc(C(c2ccc(C)cc2)c2cccc[n+]2[O-])cc1 (stereo not drawn) | > 200 | 6.28 | 93.3 | – |
| CC(=O)Oc1ccc(C(c2ccccn2)c2c[nH]c3ccccc23)cc1 (stereo not drawn) | – | – | – | Activity (HepG2 [6]): Non-Toxic |
| Oc1ccc(C(c2ccccn2)c2cccs2)cc1 (stereo not drawn) | – | – | – | Activity (HepG2 [6]): Non-Toxic |
| CC(=O)Oc1ccc(C(c2ccc(F)cc2)c2cccc[n+]2[O-])cc1 (stereo not drawn) | > 1000 | 6.51 | 92.4 | – |
| COc1ccc(C(c2ccccn2)c2c(O)ccc3ccccc23)cc1 (stereo not drawn) | – | – | – | Activity (HepG2 [6]): Non-Toxic |
| CC(=O)Oc1ccc(C(c2ccccn2)c2c(OC(C)=O)ccc3ccccc23)cc1 (stereo not drawn) | > 200 | 5.17 | 144 | – |
| COc1ccc(C(O)(c2ccccn2)c2ccc3ccccc3n2)cc1 (stereo not drawn) | – | – | – | Activity (HepG2 [6]): Non-Toxic |
| CC(=O)Oc1ccc(C(c2ccc(C(C)(C)C)cc2)c2cccc[n+]2[O-])cc1 (stereo not drawn) | – | – | – | cytotoxicity at 24 h [8]: 50%; activity at 1 µM [9]: 6.1%; inhibition at 1 µM [10]: 120% |
| CC(=O)Oc1ccc(C(c2ccc(C(C)(C)C)cc2)c2ccccn2)cc1 (stereo not drawn) | – | – | – | cytotoxicity at 24 h [8]: 50%; activity at 1 µM [9]: 5.32%; inhibition at 1 µM [10]: 113% |
| CC(=O)Oc1ccc(C(c2ccc(Br)cc2)c2cccc[n+]2[O-])cc1 (stereo not drawn) | > 100 | 8.8 | 106 | – |
| CC(=O)Oc1ccc(C(c2ccccn2)n2nnc3ccccc32)cc1 (stereo not drawn) | > 100 | 9.23 | 142 | – |
| CC(=O)Oc1ccc(C(c2ccc(C(F)(F)F)cc2)c2ccccn2)cc1 (stereo not drawn) | – | – | – | cytotoxicity at 24 h [8]: 50%; activity at 1 µM [9]: 7.71%; inhibition at 1 µM [10]: 117% |
| CC(C)(C)c1ccc(C(c2ccc(O)cc2)c2ccccn2)cc1 (stereo not drawn) | – | – | – | cytotoxicity at 24 h [8]: > 90%; activity at 1 µM [9]: 6.89%; inhibition at 1 µM [10]: 113% |
| COc1ccc(C(O)(c2ccc(C(F)(F)F)cc2)c2ccccn2)cc1 (stereo not drawn) | 52 | 26.6 | – | Activity (HepG2 [6]): Non-Toxic; Activity (HepG2 [11]): Toxic |
| CC(=O)Oc1ccc(C(c2ccc(OC(C)=O)cc2)c2ccccn2)cc1 [BISACODYL] | > 1000 | 6.58 | 107 | – |

Second part, led by results:

| EC50 [4] [µM] | activity at 10 µM [5] [%] | inhibition at 10 µM [7] [%] | SMILES | also measured |
| --- | --- | --- | --- | --- |
| > 100 | 9.42 | – | CC(=O)Oc1ccc(C(c2ccc(C)cc2)c2ccccn2)cc1 (stereo not drawn) | – |
| > 100 | 6.93 | 114 | Cc1ccc(C(c2ccccn2)c2ccccc2O)cc1 (stereo not drawn) | – |
| > 100 | 7.09 | 139 | Cc1ccc(C(c2ccc(O)cc2)c2ccccn2)cc1 (stereo not drawn) | – |
| > 1000 | 7.18 | 115 | Oc1ccccc1C(c1ccc(Cl)cc1)c1ccccn1 (stereo not drawn) | – |
| > 1000 | 7.99 | 117 | Oc1ccccc1C(c1ccc(Br)cc1)c1ccccn1 (stereo not drawn) | – |
| > 100 | 6.59 | – | Oc1ccc(C(c2ccc(Cl)cc2)c2ccccn2)cc1 (stereo not drawn) | – |
| > 100 | 8.77 | 118 | CC(=O)Oc1ccc(C(c2ccc(F)cc2)c2ccccn2)cc1 (stereo not drawn) | – |
| 21.7 | 114 | – | COc1ccc(C(c2ccccn2)c2c[nH]c3ccccc23)cc1 (stereo not drawn) | Activity (HepG2 [6]): Non-Toxic |
| > 50 | 10.5 | 137 | COc1ccc(C(c2ccccn2)c2cccs2)cc1 (stereo not drawn) | Activity (HepG2 [6]): Non-Toxic |
| > 1000 | 6.89 | 112 | Oc1ccccc1C(c1ccc(F)cc1)c1ccccn1 (stereo not drawn) | – |
| > 1000 | 6.81 | – | CC(C)(C)c1ccc(C(c2ccccn2)c2ccccc2O)cc1 (stereo not drawn) | – |
| > 100 | 7.71 | – | Oc1ccc(C(c2ccc(Br)cc2)c2ccccn2)cc1 (stereo not drawn) | – |
| > 100 | 8.86 | – | COc1ccc(C(c2ccccn2)n2nnc3ccccc32)cc1 (stereo not drawn) | – |
| > 400 | 7.79 | – | Oc1ccc(C(c2ccc(F)cc2)c2ccccn2)cc1 (stereo not drawn) | – |
| > 1000 | 6.26 | 128 | CC(=O)Oc1ccc(C(c2ccc(Cl)cc2)c2ccccn2)cc1 (stereo not drawn) | – |

— ChEMBL document CHEMBL4706594, “Targeting the aryl hydrocarbon receptor with a novel set of triarylmethanes” (Eur J Med Chem, 2020)
